The source of these data is ChEMBL document CHEMBL3352788, “Characterization of selective exosite-binding inhibitors of matrix metalloproteinase 13 that prevent articular cartilage degradation in vitro” (J Med Chem, 2014).

The target in assay [1] is T1, Cathepsin K (Homo sapiens) (UniProt P43235).
T1 sequence (whole entry): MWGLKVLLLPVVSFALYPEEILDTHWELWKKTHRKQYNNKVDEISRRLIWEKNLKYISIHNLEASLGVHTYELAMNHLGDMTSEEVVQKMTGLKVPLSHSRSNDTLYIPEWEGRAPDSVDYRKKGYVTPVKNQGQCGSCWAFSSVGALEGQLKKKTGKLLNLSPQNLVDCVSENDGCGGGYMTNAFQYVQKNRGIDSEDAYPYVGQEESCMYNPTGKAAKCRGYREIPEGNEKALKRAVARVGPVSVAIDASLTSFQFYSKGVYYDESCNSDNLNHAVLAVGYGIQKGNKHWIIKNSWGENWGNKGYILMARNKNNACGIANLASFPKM
Briefly: Inhibition of recombinant human cathepsin K using HHQKLVFFAE substrate at up to 20 uM after 3 hrs. The method in brief: (§1)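 Outsourced microfluidic protease panel. Compound was preincubated with each protease for 30 min at 25 °C, then peptide substrate was added for 3 h at 25 °C and quenched with SDS/EDTA/iodoacetate. Substrate-to-product conversion was measured on LabChip. Compounds were tested singly in a 12-point 3-fold dilution series, top 20 μM (5 μM for two reference compounds).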

The target in assay [2] is Urokinase-type plasminogen activator (Homo sapiens) (UniProt P00749). Nature of the assay: Inhibition of recombinant human uPA using GRTSSVEP substrate at up to 20 uM after 3 hrs. An outline of the steps: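 Each protease was preincubated 30 min at 25 °C with compound in its assay buffer. Peptide substrate was then added and the reaction ran 3 h at 25 °C before quenching with SDS/EDTA/iodoacetate. Substrate-to-product conversion (%) was read by microfluidic electrophoresis. Compounds were tested in singlicate as 12-point 3-fold dilutions from 20 μM to 0.1 nM. IC50 was taken as the concentration giving 50% of no-compound control activity.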

The target of another assay is T2, Caspase-7 (Homo sapiens) (UniProt P55210).
T2 sequence (whole entry): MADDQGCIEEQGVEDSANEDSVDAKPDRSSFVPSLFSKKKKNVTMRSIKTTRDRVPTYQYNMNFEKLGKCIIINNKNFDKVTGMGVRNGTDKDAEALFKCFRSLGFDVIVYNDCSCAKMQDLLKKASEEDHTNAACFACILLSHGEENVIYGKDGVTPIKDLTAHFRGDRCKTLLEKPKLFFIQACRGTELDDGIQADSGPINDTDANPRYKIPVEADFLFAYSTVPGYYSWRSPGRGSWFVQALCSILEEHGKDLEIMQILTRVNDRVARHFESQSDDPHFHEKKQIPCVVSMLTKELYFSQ
Nature of the assay: Inhibition of recombinant human caspase 7 using DEVDAA substrate at up to 20 uM after 3 hrs. An outline of the steps: as §1

A further assay has as its target T3, Caspase-3 (Homo sapiens) (UniProt P42574).
T3 sequence (whole entry): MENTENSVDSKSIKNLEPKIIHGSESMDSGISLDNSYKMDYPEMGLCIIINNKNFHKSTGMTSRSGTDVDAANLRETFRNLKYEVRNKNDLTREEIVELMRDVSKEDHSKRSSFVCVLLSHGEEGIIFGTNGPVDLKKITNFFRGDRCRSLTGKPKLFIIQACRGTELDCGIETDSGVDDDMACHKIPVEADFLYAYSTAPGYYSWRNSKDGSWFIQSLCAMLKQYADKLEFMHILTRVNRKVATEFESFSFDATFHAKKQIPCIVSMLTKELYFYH
Nature of the assay: Inhibition of recombinant human caspase 3 using DEVDAA substrate at up to 20 uM after 3 hrs. An outline of the steps: as §1

The target of the next assay is T4, Cytochrome P450 2B6 (Homo sapiens, UniProt P20813).
T4 sequence (P20813 whole entry): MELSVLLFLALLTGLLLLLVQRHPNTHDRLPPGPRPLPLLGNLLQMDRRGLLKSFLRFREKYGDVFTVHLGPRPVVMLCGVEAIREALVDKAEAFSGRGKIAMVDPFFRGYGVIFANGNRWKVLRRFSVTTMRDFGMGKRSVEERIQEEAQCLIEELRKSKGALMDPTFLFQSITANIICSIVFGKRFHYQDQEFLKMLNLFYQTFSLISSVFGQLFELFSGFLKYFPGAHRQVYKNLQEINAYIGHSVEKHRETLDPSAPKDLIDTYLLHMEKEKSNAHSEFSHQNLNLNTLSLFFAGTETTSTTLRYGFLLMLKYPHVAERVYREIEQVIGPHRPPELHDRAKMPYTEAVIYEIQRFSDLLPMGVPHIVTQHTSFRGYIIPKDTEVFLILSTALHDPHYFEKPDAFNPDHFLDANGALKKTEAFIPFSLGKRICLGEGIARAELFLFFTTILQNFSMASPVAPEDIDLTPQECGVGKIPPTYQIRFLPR
Nature of the assay: Inhibition of CYP2B6 (unknown origin) using bupropion substrate. Type of assay: ADME. An outline of the steps: (§2)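 Human liver microsomes with probe substrate and an NADPH-regenerating system in 0.1 M potassium phosphate pH 7.4 at 37 °C, run in duplicate. Inhibitor at 0–20 μM (0–2.5 μM for one compound), eight concentrations. Reactions were stopped with acetonitrile/formic acid containing isotope-labelled internal standard, and metabolite area ratios were compared with and without inhibitor. IC50 was taken by linear interpolation between bracketing concentrations.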

The target of another assay is T5, Cytochrome P450 2C8 (Homo sapiens, UniProt P10632).
T5 sequence (P10632 whole entry): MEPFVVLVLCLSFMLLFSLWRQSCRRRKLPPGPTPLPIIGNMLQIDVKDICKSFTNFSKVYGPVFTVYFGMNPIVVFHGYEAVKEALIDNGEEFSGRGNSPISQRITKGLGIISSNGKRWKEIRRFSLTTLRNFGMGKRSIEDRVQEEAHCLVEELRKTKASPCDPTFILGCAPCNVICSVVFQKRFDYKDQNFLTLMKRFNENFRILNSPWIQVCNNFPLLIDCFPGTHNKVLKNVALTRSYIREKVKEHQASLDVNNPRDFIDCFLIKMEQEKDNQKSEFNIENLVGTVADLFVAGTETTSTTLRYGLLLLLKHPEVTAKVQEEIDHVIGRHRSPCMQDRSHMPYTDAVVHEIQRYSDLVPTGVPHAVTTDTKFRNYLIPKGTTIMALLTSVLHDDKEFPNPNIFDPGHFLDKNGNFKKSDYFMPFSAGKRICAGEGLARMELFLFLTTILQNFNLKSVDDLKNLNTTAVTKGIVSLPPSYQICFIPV
Briefly: Inhibition of CYP2C8 (unknown origin) using amodiaquine substrate. In kind it is ADME. The method in brief: as §2

A word on the inhibition: it is the drop in the measured response relative to a control, in per cent. In the case of `Cc1ccc(CSc2nc(O)c3c(n2)CCC3)cc1`, the inhibition in assay [1] was 20%; in assay [2], below 10%; on Caspase-7 (Homo sapiens), below 10%; on Caspase-3 (Homo sapiens) it was below 10%.
A word on the IC50: it is the point on the concentration scale where inhibition reaches its midpoint. Read a high IC50 as weaker potency. On to `COC(=O)c1ccc(CSc2nc3c(c(=O)[nH]2)CCC3)cc1`, for which the inhibition (in assay [1]; in assay [2]; at Caspase-7 (Homo sapiens); at Caspase-3 (Homo sapiens)) was below 10% throughout. Also, the IC50 at Cytochrome P450 2B6 and on Cytochrome P450 2C8 was above 20 µM throughout.
As to `Cc1cc(CNC(=O)c2cc(C(=O)NCc3ccc(F)c(C)c3)ncn2)ccc1F`, the IC50 against Cytochrome P450 2B6 and at Cytochrome P450 2C8 was above 20 µM each time.
For `Cn1c(=O)n(Cc2ccc(C(=O)O)cc2)c(=O)c2cc(C#CCc3ccccc3)ccc21`, the IC50 on Cytochrome P450 2B6 and at Cytochrome P450 2C8 was above 2.5 µM in each case.
For `Oc1nc(SCc2ccc(Cl)cc2)nc2c1CCC2`, the inhibition (in assay [1]; in assay [2]; on Caspase-7 (Homo sapiens); at Caspase-3 (Homo sapiens)) was below 10% throughout. Moreover, the IC50 on Cytochrome P450 2B6 and against Cytochrome P450 2C8 was above 20 µM throughout.
